B1: tRNA (parent)
chain: GUUCCGUUGGCGUAAUGGUAACGCGUCUCCCUCCUAAGGAGAAGACUGCGGGUUCGAGUCCCGUACGGAACG

These results are taken from the RNAGym collection of RNA variant scans (doi:10.1126/science.aae0568).

This sample holds only a part of the variants without activity. Some results are limits rather than exact numbers.

Variants of B1 are the subject of the data set. The data set can be described thus: yeast fitness relative to wild type (ratio to wild type); higher = fitter; tRNA-Arg(CCU), competitive growth, 37 C, YPD. In outline: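 Amplicons of the tRNA-Arg(CCU) gene were sequenced, 100-nucleotide paired-end, from the start population and from each end population of a pooled yeast competition. The competition, in six parallel replicates, lasted 24 hours in YPD at 37°C. Fitness relative to wild type was calculated from changes in genotype frequencies. Genotypes had to have ≥ 100 starting reads, and estimates < 0.5 were set to 0.5.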
Turning to C4U C34U U59A, the yeast fitness is no more than 0.5.

For C11A G25C C29U C49U, the yeast fitness is no more than 0.5.

Take U32A G67C: the yeast fitness was determined as 0.732.

Regarding U7G G12C A14C A15G A37C A57U, the yeast fitness is no more than 0.5.

On to U7G A43G C60U C62U A70C, for which the yeast fitness is no more than 0.5.

In the case of U3A G38A A57U C62U, the yeast fitness was no more than 0.5.

With C4U C11G G41A, the yeast fitness is no more than 0.5.

For the variant C24U G48A C62G A69U, the yeast fitness is 0.606.

C31U A57C G58A A69G: the yeast fitness amounted to 0.554.

Take A20U U64C A69C: the yeast fitness amounted to 0.657.

Consider C11U G38A A40U G52C G68C A69G, for which the yeast fitness was no more than 0.5.

Take G17C G52C C61A C66G: the yeast fitness was 0.637.

For the variant C4U C11G C49U C61A, the yeast fitness was no more than 0.5.

Turning to C24U A45C C61G, the yeast fitness was no more than 0.5.

U2G G41C: the yeast fitness was 0.818.

On to C24U U32G A40U U64G, for which the yeast fitness was 0.593.

In the case of U3A A21G C66U A70C, the yeast fitness came to 0.794.

For the variant G12C G25C, the yeast fitness is 0.762.

Turning to C5A A57G C66U, the yeast fitness was no more than 0.5.

In the case of U8C A45G C49A, the yeast fitness amounted to 0.574.

Consider C22G A37C U54C, for which the yeast fitness was no more than 0.5.

With C4G A15G A37U A40C G48A G50C, the yeast fitness amounted to 0.515.

With G23C A43U C61U G68A, the yeast fitness stood at 0.52.

As for G9C C27U C33G A37G, the yeast fitness was no more than 0.5.

For the variant C5G G25A C34A C49G G50A, the yeast fitness is no more than 0.5.

For the variant C4A G17C G51C G58A, the yeast fitness was no more than 0.5.

In the case of C11U C22U A57U, the yeast fitness amounted to 0.512.

As to G50A U59C, the yeast fitness worked out at 0.863.

As for G17A C29A G67C A69U, the yeast fitness is no more than 0.5.

Regarding U16G C22G A43C, the yeast fitness stood at 0.587.

For C11U U54A, the yeast fitness is 0.733.

As to U8C U28A C29G A57C G67A, the yeast fitness was no more than 0.5.

For C22G C29A U53A, the yeast fitness was no more than 0.5.

For the variant C31A C60A, the yeast fitness turned out to be 0.629.

As to U8G U13A C34G, the yeast fitness is no more than 0.5.

Consider A43U G58U, for which the yeast fitness amounted to 0.694.

With A21C C31A U32G A40G, the yeast fitness was no more than 0.5.

Consider A45C, for which the yeast fitness was found to be 0.987.

For the variant U19C A40U, the yeast fitness turned out to be 0.98.

U19C A40C: the yeast fitness worked out at 1.1.

With C22U C24A C29A A36C, the yeast fitness was no more than 0.5.

As for G9A A36G G68U, the yeast fitness is 0.743.

For U2G G41C A65C, the yeast fitness came to 0.534.

For the variant C5G U7C C30U G50C, the yeast fitness is no more than 0.5.

Consider A21G A37C G38A A65U G68C, for which the yeast fitness was no more than 0.5.

As for C4A C5U U19A, the yeast fitness was 0.532.

For the variant U32C A70G, the yeast fitness was 0.942.

On to C31G C34U C46U G56A C62U, for which the yeast fitness is no more than 0.5.

With C5U A36G G52C, the yeast fitness is no more than 0.5.

As to C30U A42U, the yeast fitness came to 0.879.

U8A U28G: the yeast fitness came to 0.661.

Consider G9A C24G A40C G68A, for which the yeast fitness was no more than 0.5.

On to U3A C4A U8C C29G C33G A42G G48A, for which the yeast fitness was no more than 0.5.

Consider U2G G9C A14C A36U C46A C62G, for which the yeast fitness is no more than 0.5.

Consider U2G A15U C62G, for which the yeast fitness was no more than 0.5.

Regarding C27U A65C A70C, the yeast fitness stood at 0.69.

Take C5A A21U C55A C66U: the yeast fitness is no more than 0.5.

Consider U2C U7C G23A, for which the yeast fitness came to 0.592.

Consider A14U C24G C31A A40G G44C C55U A69U, for which the yeast fitness is no more than 0.5.

As to C5G G25A G68C, the yeast fitness was 0.69.

For the variant C5U G18C A45U, the yeast fitness is no more than 0.5.

As to G50A G56A, the yeast fitness came to 1.04.

As for A14C U47C A70U, the yeast fitness was found to be 0.614.

With U7A C24U, the yeast fitness was 0.669.

On to A15G C22U G68C, for which the yeast fitness was no more than 0.5.

G9C U13A G17C: the yeast fitness was no more than 0.5.

C34G A37U C49G A57G A65G C66U: the yeast fitness is no more than 0.5.

As for C22U U28C, the yeast fitness was 0.736.

On to C33G G41C G56C G58A G63C A65U, for which the yeast fitness amounted to 0.587.

Regarding C27G C55U, the yeast fitness was no more than 0.5.

On to G25C C34U A45C, for which the yeast fitness stood at 0.54.

U19A U64G: the yeast fitness worked out at 0.687.

Take C5U A45G G63A: the yeast fitness came out at 0.708.

Take C33U A43G U53C: the yeast fitness is no more than 0.5.

For C31A G67A, the yeast fitness came out at 0.754.

Turning to G10C G12A C33G U47G, the yeast fitness was no more than 0.5.

Consider U2A C5U G23A A37G A69G A70U, for which the yeast fitness came to 0.845.

As to U28A G68U, the yeast fitness is 0.762.

For G12A G23C C61G, the yeast fitness was no more than 0.5.

For the variant U3A C11G G41C, the yeast fitness came out at 0.61.

With U28A A40C, the yeast fitness was 0.961.

With G6A G18C C22G C33G, the yeast fitness was no more than 0.5.

Consider C5G G12C G18A C24U C29U A36G, for which the yeast fitness turned out to be 0.608.

As to U7C C33U G58A C66A, the yeast fitness was no more than 0.5.

As to A21G C34U A37G C60A, the yeast fitness is 0.651.

With U7A G23C, the yeast fitness stood at 0.519.

On to G6A G9C G23A U26C A40U A42U, for which the yeast fitness is no more than 0.5.

With C4U C49U C61G, the yeast fitness was 0.594.

For C5A C11G A21U G44C A57U, the yeast fitness was no more than 0.5.

On to A20C C29U C49G G58A, for which the yeast fitness was no more than 0.5.

As to C27U C30U U53A A69C, the yeast fitness was 0.507.

For U26C U47G G50C C66A, the yeast fitness was 0.685.

Consider C34U A36G, for which the yeast fitness was 0.696.

Regarding C27U U59A A65U, the yeast fitness was no more than 0.5.

In the case of A14G C49U U64A, the yeast fitness came out at 0.537.

As to A14C A70U, the yeast fitness was determined as 0.679.

As to G6A C46U G50A C61G, the yeast fitness was no more than 0.5.

With C33A U35G C49U, the yeast fitness stood at 0.904.

As to U2C G10C C24A C31U A36C G48A, the yeast fitness was no more than 0.5.

As to U7A G39C C55A, the yeast fitness turned out to be 0.723.

C31G C46U C49U G56C: the yeast fitness was no more than 0.5.

For the variant C4G U7G C60A C62U G68C, the yeast fitness was no more than 0.5.

Take C11A G25C A57U: the yeast fitness was 0.513.

For the variant A37U U54C U64A A69U, the yeast fitness was no more than 0.5.

U26A G63A: the yeast fitness stood at 0.86.

Regarding C11G A21U G51C, the yeast fitness is no more than 0.5.

Consider G10A G17A C31G, for which the yeast fitness was no more than 0.5.

As for G25A G50A, the yeast fitness was 0.997.

For G12C C24G A37C, the yeast fitness was no more than 0.5.

With C5U A14U C27G, the yeast fitness is no more than 0.5.

Take C24G C31U C60G: the yeast fitness is no more than 0.5.

On to G17C U26C C46U U64A, for which the yeast fitness is no more than 0.5.

Consider C29U A36U C66G, for which the yeast fitness was no more than 0.5.

As for G25C C33A A43U A57U A69U, the yeast fitness was no more than 0.5.

With G23A A37C C49U C62U A70G, the yeast fitness was no more than 0.5.

C22U C55G C62A: the yeast fitness is no more than 0.5.

As for A14C U32G C34G A43U G58C G67U, the yeast fitness is no more than 0.5.

Turning to C24G U47C U53G U54A G58C, the yeast fitness is no more than 0.5.

As to U2A A21C C29U G52C, the yeast fitness was no more than 0.5.

As for C5G A37C, the yeast fitness stood at 0.731.

Regarding C33U A42C C62A, the yeast fitness was no more than 0.5.

On to C31U U54G, for which the yeast fitness amounted to 0.535.

A45C C46A: the yeast fitness came to 0.991.

As to G9C G18C C49G, the yeast fitness is no more than 0.5.

In the case of C4G G48C G51C A57U G68C, the yeast fitness stood at 0.55.

On to A14U A36C, for which the yeast fitness was 0.586.

With C5U G18C C61U, the yeast fitness stood at 0.565.

Regarding C22G C27G C29G C34A A43U A65U, the yeast fitness was no more than 0.5.

For G10C C34G U54C G67U, the yeast fitness was no more than 0.5.

As for C11U U16C C31U A69G, the yeast fitness was no more than 0.5.

In the case of C11A C27U C33U U35C C62U A65G, the yeast fitness was no more than 0.5.

Consider A43G C55U C61A, for which the yeast fitness was no more than 0.5.

With C11A A14G, the yeast fitness is 0.628.

Take C22U G44A: the yeast fitness amounted to 0.865.

As to C29U A37C A40G A42U, the yeast fitness was no more than 0.5.

With U26A C34U C62A, the yeast fitness was no more than 0.5.

As for A20C A21G G23A C66A, the yeast fitness was no more than 0.5.

Regarding A14C A42G G68C, the yeast fitness is no more than 0.5.

Regarding C5G U7G A36U G41A C49G, the yeast fitness was no more than 0.5.

On to U7A C11A C33U C55G G56A, for which the yeast fitness is 0.838.

As for C33A G50A A69U A70C, the yeast fitness was no more than 0.5.

With C33G A37G A40C C49G G67C, the yeast fitness is no more than 0.5.

In the case of G25C A69C, the yeast fitness was 1.07.

A15G C46G G52A: the yeast fitness came to 0.576.

With G12C A15C, the yeast fitness was 0.67.

C5G G67A: the yeast fitness was determined as 0.86.

In the case of U19C C27A C31G U32C G39C, the yeast fitness was no more than 0.5.

Consider U3C A40G C46A, for which the yeast fitness was found to be 0.966.

As to C5U U13C U19A A21U C24A U54C, the yeast fitness is no more than 0.5.

Regarding G23A C30G A69U, the yeast fitness is no more than 0.5.

For C31U C34A A36G G38C A69U, the yeast fitness was no more than 0.5.

As to U16A A57C, the yeast fitness was found to be 0.668.

A43U A65C A69C: the yeast fitness is no more than 0.5.

Regarding G9A A36U G39A A57G A69C, the yeast fitness is no more than 0.5.

Consider C24U G58A C62U G63A, for which the yeast fitness was no more than 0.5.

Consider C24U C30U A57G C66U, for which the yeast fitness was determined as 0.538.

Consider A15C U26A G38A A40U G50C C60G A70G, for which the yeast fitness was no more than 0.5.

As to A14U A15C C31A, the yeast fitness is no more than 0.5.

C11G C55U C61A: the yeast fitness was 0.546.

For C4U C62G G67A, the yeast fitness was no more than 0.5.

As to A14C G50A, the yeast fitness was 0.612.

C34U C49A G67A: the yeast fitness was no more than 0.5.

On to A20C C30A C33U C34G G38C C62A, for which the yeast fitness was no more than 0.5.

For the variant U8C C11U C31U, the yeast fitness is 0.576.

Take C11U G18A G23A A36U G48C: the yeast fitness is no more than 0.5.

Consider G38A A40C, for which the yeast fitness was 0.624.

With A14U G48C C66A, the yeast fitness was no more than 0.5.
